Experimental data published in ChEMBL document CHEMBL1151261, “Antineoplastic agents. 509: synthesis of fluorcombstatin phosphate and related 3-halostilbenes(1)” (J Nat Prod, 2005).
In brackets after ≈: the same amount, converted by molar mass.

Columns and labels:
[1] = system: SF-268; assay: Cytotoxicity against human SF268 cells after 48 hrs by sulforhodamine B assay; format: functional; details: SF-268, 48 h
Outline: (§1)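 Human tumor lines exposed to compound for 48 h, then fixed with trichloroacetic acid and stained with sulforhodamine B (NCI standard protocol); optical density read on a microplate reader. GI50 is the concentration giving a 50% reduction in net protein increase, calculated from optical density data.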

[2] = system: NCI-H460; assay: Cytotoxicity against human NCI-H460 cells after 48 hrs by sulforhodamine B assay; format: functional; details: NCI-H460, 48 h; outline: as §1
[3] = system: DU-145; assay: Cytotoxicity against human DU145 cells after 48 hrs by sulforhodamine B assay; format: functional; details: DU-145, 48 h; outline: as §1
[4] = Displacement of [3H]colchicine from tubulin
Outline: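 [3H]colchicine binding with 1.0 μM tubulin, 5.0 μM [3H]colchicine and inhibitor at 1.0 μM.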

[5] = system: KM-20L2; assay: Cytotoxicity against human KM20L2 cells after 48 hrs by sulforhodamine B assay; format: functional; details: KM-20L2, 48 h; outline: as §1
[6] = system: P388; assay: Cytotoxicity against mouse P388 cells after 48 hrs by Coulter particle counting; details: P388, 48 h, read-out: ED50 (the source's name)
[7] = system: BXPC-3; assay: Cytotoxicity against human BxPC3 cells after 48 hrs by sulforhodamine B assay; format: functional; details: BXPC-3, 48 h; outline: as §1
[8] = system: MCF7; assay: Cytotoxicity against human MCF7 cells after 48 hrs by sulforhodamine B assay; format: functional; details: MCF7, 48 h; outline: as §1
[9] = system: Neisseria gonorrhoeae; assay: Antimicrobial activity against Neisseria gonorrhoeae ATCC 49226 after 24 hrs by broth microdilution assay; format: functional; details: ATCC 49226, 24 h
Outline: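 Neisseria tested by NCCLS broth microdilution in gonococcal typing broth. Final inoculum about 5×10^5 CFU/mL; 2-fold compound dilutions from DMSO; DMSO turbidity control; 37 °C with 5% CO₂ without agitation, 24 h. MIC = lowest concentration with no visible growth.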

SMILES	GI50 [1] [µg/mL]	GI50 [2] [µg/mL]	GI50 [3] [µg/mL]	Activity [4] [%]	GI50 [5] [µg/mL]	EC50 [6] [µg/mL]	GI50 [7] [µg/mL]	GI50 [8] [µg/mL]	MIC [9] [µg/mL]
COc1ccc(/C=C\c2cc(OC)c(OC)c(OC)c2)cc1O [COMBRETASTATIN A4]	< 0.001	0.0006 (≈ 0.0019 µM)	0.0008 (≈ 0.00253 µM)	81	0.061 (≈ 0.193 µM)	0.0003 (≈ 0.000948 µM)	0.39 (≈ 1.23 µM)		
COc1ccc(/C=C\c2cc(F)c(OC)c(OC)c2)cc1OP(=O)([O-])[O-].[Na+].[Na+]	0.0051	0.0094	0.0036		1.5	0.0298	0.59	0.0044	16
COc1ccc(/C=C/c2cc(OC)c(OC)c(O[Si](C)(C)C(C)(C)C)c2)cc1[N+](=O)[O-]	4.1 (≈ 9.2 µM)	2.9 (≈ 6.51 µM)	2.8 (≈ 6.28 µM)		> 10	2.22 (≈ 4.98 µM)	> 10	3.2 (≈ 7.18 µM)	
COc1ccc(/C=C\c2cc(F)c(OC)c(OC)c2)cc1OP(=O)([O-])[O-].[Li+].[Li+]	0.004	0.0039	0.0043		> 1	0.019	0.49	0.0038	
COc1ccc(/C=C\c2cc(OC)c(OC)c(OC)c2)cc1OP(=O)([O-])[O-].[Na+].[Na+] [FOSBRETABULIN DISODIUM]	0.036	0.029			0.034	0.0004			
COc1ccc(/C=C\c2cc(O)c(OC)c(OC)c2)cc1N.Cl	0.0022	0.035	0.012		1.3	0.0289	1	< 0.01	
COc1ccc(/C=C\c2cc(F)c(OC)c(OC)c2)cc1OP(=O)([O-])[O-].[K+].[K+]	0.0039	0.0043	0.0037		> 1	0.0074	0.548	0.004	
COc1ccc(/C=C/c2cc(O)c(OC)c(OC)c2)cc1[N+](=O)[O-]	0.41 (≈ 1.24 µM)	0.25 (≈ 0.755 µM)	0.36 (≈ 1.09 µM)		1.2 (≈ 3.62 µM)	0.224 (≈ 0.676 µM)	1.1 (≈ 3.32 µM)	0.56 (≈ 1.69 µM)	
COc1ccc(/C=C\c2cc(Br)c(OC)c(OC)c2)cc1OP(=O)([O-])[O-].[Li+].[Li+]	0.003	0.0026	0.0066		0.11	< 0.01	0.13	0.0039	
COc1ccc(/C=C\c2cc(Br)c(OC)c(OC)c2)cc1OP(=O)([O-])[O-].[Cs+].[Cs+]	0.0064	0.0066	0.0079		0.48	< 0.01	0.15	0.0044	
COc1ccc(/C=C\c2cc(OC)c(OC)c(OC)c2)c(O)c1O [COMBRETASTATIN A-1]		0.74 (≈ 2.23 µM)	0.17 (≈ 0.512 µM)		0.061 (≈ 0.184 µM)	0.251 (≈ 0.755 µM)	4.4 (≈ 13.2 µM)		
COc1ccc(/C=C\c2cc(Br)c(OC)c(OC)c2)cc1OP(=O)([O-])[O-].[Ca+2]	0.0022	0.0068	0.0063		0.37	0.288	< 0.001	0.0022	
